High-throughput results: PubChem, several laboratories
Platelet DG rel: modulates dense granule release in human platelets. AID 1663. actives 0.22% (n = 300,000). inhibition, %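 (compounds screened at 7.5 µM in platelet-rich plasma)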. human platelet-rich plasma, SFLLRN dense granule ATP release, luminescence;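 active = mean replicate score, as percent of positive control, at or above 50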
TAAR1 ag: agonists of human TAAR1 | activation, % at 3 µM | Q96RJ0 | actives 0.99% (n = 360,000) | CHO RD-HGA16 TAAR1, Fluo-8 calcium fluorescence; vehicle wells 0%, saturating PEA agonist 100%;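 active = activation above the mean activation of all test compounds in the run plus 3 SD, cut at about 38% in these data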
Target sequence (Q96RJ0 whole entry, looked up): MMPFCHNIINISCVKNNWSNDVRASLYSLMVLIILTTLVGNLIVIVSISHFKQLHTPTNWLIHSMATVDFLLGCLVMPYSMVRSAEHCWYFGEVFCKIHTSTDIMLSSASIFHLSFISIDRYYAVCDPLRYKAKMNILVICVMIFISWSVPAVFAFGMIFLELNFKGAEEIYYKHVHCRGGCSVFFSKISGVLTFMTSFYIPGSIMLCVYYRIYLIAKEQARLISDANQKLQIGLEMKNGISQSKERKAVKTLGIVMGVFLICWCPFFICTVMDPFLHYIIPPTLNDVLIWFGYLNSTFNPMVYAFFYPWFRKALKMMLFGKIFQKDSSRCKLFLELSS
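Assay system: CHO-derived RD-HGA16 cells with stable Gα16 and human TAAR1; timing: 17-24 h seeding, 75 min 37 °C dye, 30 min RT; read-out: % activation from peak over basal fluorescence ratio, DMSO-to-PEA scaled; measured by: kinetic Fluo-8 calcium fluorescence; benchmarks: low control DMSO, high control PEA (EC100); doses: 3 µM single concentration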
TAAR1 antag: antagonists of human TAAR1 | Q96RJ0 | CHO RD-HGA16 TAAR1, Fluo-8 calcium fluorescence, antagonist | inhibition, % at 3 µM | actives 1.5% (n = 360,000);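 active = inhibition above a per-plate cutoff, the mean inhibition of test compounds on that plate plus 3 SD, cut at about 49% in these data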;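 note: 0% = DMSO plus EC80 beta-PEA response and 100% = DMSO alone without agonist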
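Test system: hTAAR1-expressing CHO RD-HGA16 cells, Gα16-coupled; Probe or stimulus: EC80 β-phenethylamine stimulus; Compound dosing: single nominal final test compound concentration of 3 µM; Timing: 140 s kinetic read after compound, 140 s after agonist; Signal: Fluo-8 calcium-sensitive fluorescence; Measure: % inhibition of agonist calcium response; Controls: DMSO and EC80 PEA controls.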
Rce1 inh: inhibitors of yeast Ras-converting enzyme; Q03530; yeast membranes, quenched prenylated peptide cleavage fluorescence; calls only; actives 0.27% (n = 290,000); AID 2563;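 active = fall in fluorescence gain of 50% or more versus controls, with final raw signal at or below 3038400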;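 note: plate controls were neutral control wells for no effect and wells lacking membranes for full effect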
Target sequence (Q03530 whole entry, looked up): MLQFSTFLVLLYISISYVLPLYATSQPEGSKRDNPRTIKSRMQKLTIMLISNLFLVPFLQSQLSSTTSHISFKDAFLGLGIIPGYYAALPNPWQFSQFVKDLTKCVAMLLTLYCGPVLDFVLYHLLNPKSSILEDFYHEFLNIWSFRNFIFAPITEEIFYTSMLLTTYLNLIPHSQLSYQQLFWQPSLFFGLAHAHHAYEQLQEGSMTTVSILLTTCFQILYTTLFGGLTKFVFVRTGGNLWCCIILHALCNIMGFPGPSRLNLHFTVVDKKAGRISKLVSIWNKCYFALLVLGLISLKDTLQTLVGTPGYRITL
VLA-4 inh: inhibition in a human VLA-4 binding assay; VLA-4 expressing cells, ligand binding flow cytometry; inhibition, % (about 7 µM as worked out from the volumes in the protocol); actives 0.2% (n = 330,000); AID 2557; in the data active = inhibition above about 50%
Starred values were filed as active, the others as inactive; i = inactive; / = not tested or not shown; + = active, no number. A selection: hits, their analogues and other compounds. The true share with any hit is near 2.6%.

SMILES | Platelet DG rel | TAAR1 ag | TAAR1 antag | Rce1 inh | VLA-4 inh
N#CC1=C(N)Oc2cc(N)ccc2C1c1cccnc1 (centres undefined) | -10.1 | 3.9 | -15.1 | i | 7.7
O=C(COC(=O)c1ccccc1O)Nc1cccnc1Cl | 12.9 | 1.2 | -2.3 | i | 27.7
CCc1nc2ccc(C(=O)Nc3cc(-c4ccccc4)ccc3OC)cn2c1N(CCN(C)C)CC1CC1 | / | 5.5 | 13.3 | / | /
CSc1nnc(C)c(/C=C/Nc2ccc(F)cc2)n1 | 5.8 | 67.7* | 32.0 | i | 19.1
COc1cc(/C=C(\C#N)c2nc3ccccc3o2)ccc1O | 25.3 | 58.2* | 50.8* | i | -181.2
COc1ccccc1NC(=O)CSc1nnc(-c2ccc(C)cc2)o1 | 1.1 | 2.9 | 0.5 | i | 20.1
COc1ccc(/C=N/Nc2cc(OC)ncn2)cc1 | 52.3* | 0.5 | -8.4 | i | 3.1
N#CC1=C(N)NC(SCc2ccc(Cl)cc2)=C(C#N)C12CCCCC2 | -2.7 | 21.6 | 61.7* | i | 9.8
COc1ccc(C=O)cc1OS(=O)(=O)c1ccc(NC(C)=O)cc1 | 3.5 | 4.4 | 4.3 | i | 3.5
Cc1ccc(C(=O)N[C@@H](Cc2ccccc2)C(=O)N2CCC3(CC2)NCCc2[nH]cnc23)cc1C | 10.7 | 0.7 | -13.4 | i | 3.4
COc1cc(-c2ccc3oc(-c4ccsc4)cc(=O)c3c2)cc(OC)c1OC | / | 9.1 | 49.9* | / | -18.8
CCC(=O)Nc1cccc(-c2nnc(-c3ccccc3)o2)c1 | 0.8 | 6.8 | 12.5 | i | 9.3
O=C(CSCc1ccco1)c1cccs1 | 85.4* | 11.0 | -16.3 | i | 5.4
CCOC(=O)C1CCCN(C(=S)Nc2ccc(OC)cc2)C1 (centres undefined) | -5.3 | 43.8* | 33.3 | i | -13.3
Cc1nc(SCC(=O)Nc2ccc3[nH]c(=O)[nH]c3c2)nc(C)c1C | / | 2.3 | 2.8 | / | -0.6
O=C(Nc1ccccc1)C(=O)Nc1ccc2c(c1)N(C(=O)C1CC1)CCC2 | 89.1* | 5.2 | 36.0 | i | 19.0
Cc1ccc(NC(=O)c2ccc(Cl)c(N3C(=O)C=CC3=O)c2)cc1 | 16.6 | 66.3* | 56.0* | i | 42.5
CC(=O)Nc1ccc(/C(C)=N/Nc2nc(Nc3cccc4ccccc34)nc(N3CCOCC3)n2)cc1 | -0.9 | 49.6* | 52.1* | i | -7.2
COc1ccc(OC)c(CNC(=O)CCCc2cn(C)c3ccccc23)c1 | -0.7 | -1.7 | -7.3 | i | 19.0
COc1ccccc1NC(=O)c1ccccc1-c1nc(-c2ccccc2OC)no1 | 0.4 | 15.7 | 51.3* | i | 3.5
O=C(O)c1ccc(COc2cccc(CO)c2)cc1 | 75.1* | 6.2 | -0.2 | i | 3.1
COc1ccccc1/C=N/NC(=O)c1ccc(NC(=O)c2ccccc2Br)cc1 | -7.8 | 11.4 | 50.7* | i | 12.6
COC(=O)C1=C(C)N(Cc2cccc(C(F)(F)F)c2)C(=NCc2ccc(C(F)(F)F)cc2)NC1c1ccccc1 (centres undefined) | / | 9.8 | 19.0 | / | /
O=C(NCCc1ccccc1)c1cccs1 | -7.6 | 14.5 | 5.5 | i | 1.0
COc1ccccc1N1CCN(c2ccc3c(c2)S(=O)(=O)c2cccc(C(=O)NCC4CC4)c2C3=O)CC1 | / | 13.0 | 53.8* | / | /
SMILES | Platelet DG rel | TAAR1 ag | TAAR1 antag | Rce1 inh | VLA-4 inh
O=C(Cc1ccc(Cl)cc1)Nc1nc2ccccc2[nH]1 | -12.5 | 38.7* | 2.5 | i | 3.9
Cc1cccc(CN2C(=O)/C(=C\c3ccc(C(=O)NCCN4CCOCC4)cc3)Sc3ccccc32)c1 | 2.5 | / | / | i | 7.6
O=C(NCCC1=CCCCC1)c1ccc(=O)oc1 | -0.4 | 11.2 | 8.4 | i | 0.9
COc1ccc(CN2C[C@@H](CO)O[C@@H](n3cnc4c(NCCCO)ncnc43)C2)cc1 | / | 1.3 | -7.7 | / | /
COc1ccccc1C(=O)Nc1nc(-c2ccc(S(=O)(=O)N3CCOCC3)cc2)cs1 | -0.6 | 31.3 | 69.3* | i | -6.1
COc1ccccc1CC(=O)N1CCN(c2ccccc2F)CC1 | 4.6 | 3.4 | 8.5 | i | 12.8
CCNC(=O)C1CCCN(C(=O)c2ccc3c(c2)CCO3)CC1 (centres undefined) | / | 0.9 | 3.3 | / | /
Cc1ccc(-c2c(C#N)c(N)n(-c3ccccc3)c(=O)c2C#N)cc1 | 53.5* | 8.9 | 1.2 | i | 14.8
CC(NCCCOc1cccc2ccccc12)c1ccccc1 (centres undefined) | 7.9 | 44.9* | 36.1 | i | 15.1
CC(C)Cn1c(N)c(C(=O)COC(=O)c2cc(S(=O)(=O)N3CCOCC3)ccc2Br)c(=O)n(C)c1=O | / | 21.5 | 54.4* | / | -0.4
O=C(c1ccccc1)N1CCC(=O)N(C(CO)Cc2ccccc2)CC1 (centres undefined) | -0.8 | 4.9 | 13.6 | i | 27.5
COc1cc(OC)nc(Nc2nc(C(N)Cc3ccc(Cl)cc3)cs2)n1 (centres undefined) | / | 46.8* | 37.4 | / | /
CCC(Sc1nc2ccsc2c(=O)n1Cc1ccc(C(=O)O)cc1)C(=O)Nc1ccc(C)c(Cl)c1 (centres undefined) | -3.9 | 12.4 | 57.5* | i | -0.8
COCCN(CC(=O)NC1CCCCC1)C(=O)/C=C/C(=O)c1ccc(OC)cc1O | 36.8 | 8.8 | 18.7 | i | /
O=C(Nc1ccc(F)c(Cl)c1)C1Cc2c(-c3ccccc3Oc3ccccc3)ccnc2O1 (centres undefined) | / | 1.0 | 13.5 | / | /
CCOC(=O)c1c(-c2ccc(F)cc2)csc1NC(=O)CCN1C(=O)c2ccccc2C1=O | -8.1 | -1.2 | 2.9 | i | 10.8
CC[C@@H](C(=O)[C@@H](C)[C@@H](O)[C@H](C)[C@@H]1O[C@@H]([C@@H](CC)C(=O)O)CC[C@@H]1C)[C@H]1O[C@]2(C=C[C@@H](O)[C@]3(CC[C@@](C)([C@H]4CC[C@](O)(CC)[C@H](C)O4)O3)O2)[C@H](C)C[C@@H]1C | / | -2.5 | -35.2 | / | /
Cc1ccccc1Oc1ccccc1N | -3.4 | 5.5 | -18.9 | i | 14.7
CCOC(=O)C(NCc1ccccc1OC)(NC(C)=O)C(F)(F)F (centres undefined) | -11.6 | 20.7 | -13.3 | i | 4.7
S=C(NC1CCCCC1)NC1CC2C=CC1C2 (centres undefined) | 17.4 | 2.7 | -26.8 | i | 4.0
CC[C@]12c3[nH]c4ccc(Cl)cc4c3CCN1C(=O)[C@@H](CC(=O)NCCc1ccccn1)C[C@@H]2C(=O)N1CCN(C(=O)C2CC2)CC1 | / | 4.7 | -16.7 | / | /
Cc1cccc(-c2nnc(SCc3ccc(C#N)cc3)n2Cc2ccco2)c1 | 10.8 | 1.6 | 30.3 | + | 12.5
COc1ccc(CN(C)C(=O)c2cccc(Oc3ccccc3)c2)c(OC)c1OC | -1.0 | 11.1 | 53.8* | i | -0.2
Cc1ccc(NC(=O)Nc2cccc([N+](=O)[O-])c2)cc1F | -3.4 | 7.0 | 20.0 | i | 18.0
